Assay results as given in ChEMBL document CHEMBL1137343, “4-arylazo-3,5-diamino-1H-pyrazole CDK inhibitors: SAR study, crystal structure in complex with CDK2, selectivity, and cellular effects” (J Med Chem, 2006).

Experiments:
MCF7 [1] = test: Viability of MCF7 cells at 100 uM; type: functional, Homo sapiens
Summary of the method: (§1)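 Cells grown in DMEM with 10% FCS and 4 mM glutamine at 37 °C, plated in 96-well format, preincubated 12 h, then exposed 72 h. Live cells measured by Calcein AM (1 h) fluorescence at 485/538 nm; % viable cells given at 100 µM compound.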

G-361 [2] = test: Antiproliferative activity against G361 cell line; type: functional, cell-based; conditions: Homo sapiens
Summary of the method: (§2)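 Cells grown in DMEM with 10% FCS, glutamine and penicillin/streptomycin at 37 °C, seeded in 96-well plates and preincubated 12 h. Compounds were added in 6-fold dilutions (1-100 µM) for 72 h. IC50 taken from dose-response curves.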

HOS [3] = test: Antiproliferative activity against HOS cell line; type: functional, cell-based; conditions: Homo sapiens; summary of the method: as §2
K562 [4] = test: Antiproliferative activity against K562 cell line; type: functional, cell-based; conditions: Homo sapiens; summary of the method: as §2
K562 [5] = test: Viability of K562 cells at 100 uM; type: functional, Homo sapiens; summary of the method: as §1
[6] = target: T1, Cyclin-dependent kinase 2/cyclin E (Homo sapiens, UniProt P24941); test: Inhibition of CDK2/Cyclin E in presence of 15 uM ATP; type: protein-complex assay
MCF7 [7] = test: Antiproliferative activity against MCF7 cell line; type: functional, cell-based; conditions: Homo sapiens; summary of the method: as §2
G-361 [8] = test: Viability of G361 cells at 100 uM; type: functional, Homo sapiens; summary of the method: as §1
HOS [9] = test: Viability of HOS cells at 100 uM; type: functional, Homo sapiens; summary of the method: as §1
[10] = target: Cyclin-dependent kinase 1/cyclin B (Homo sapiens, UniProt P06493); test: Inhibition of CDK1/Cyclin B in presence of 100 uM ATP; type: protein-complex assay
[11] = target: T1, Cyclin-dependent kinase 2/cyclin E; test: Inhibition of CDK2/Cyclin E in presence of 100 uM ATP; type: protein-complex assay
[12] = target: Cyclin-dependent kinase 7/ cyclin H (Homo sapiens, UniProt P50613); test: Inhibition of CDK7/Cyclin H in presence of 100 uM ATP; type: protein-complex assay
CDK9/cyclin T1 = CDK9/cyclin T1 (Homo sapiens, UniProt P50750); test: Inhibition of CDK9/Cyclin T1 in presence of 100 uM ATP; type: protein-complex assay
[13] = target: Cyclin-dependent kinase 2/cyclin A (Homo sapiens, UniProt P24941); test: Inhibition of CDK2/Cyclin A in presence of 100 uM ATP; type: protein-complex assay
[14] = target: Cyclin-dependent kinase 4/cyclin D1 (Homo sapiens, UniProt P11802); test: Inhibition of CDK4/Cyclin D1 in presence of 100 uM ATP; type: protein-complex assay
HT-29 [15] = test: Inhibition of GAPDH mRNA synthesis in HT29 cells measured as number of copies per 10^6 cells by RT PCR at 70 uM after 3 hrs; type: functional, Homo sapiens
Summary of the method: (§3)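 HT-29 cells (5 × 10⁶) treated for 3, 6 or 12 h; total RNA extracted with TRI reagent, 3 µg reverse transcribed with random primers and M-MLV RT (42 °C, 60 min). Absolute transcript copies quantified by TaqMan real-time PCR, 50 cycles, against diluted gene-specific amplicon standards (30–1 000 000 copies); duplicate PCR per sample; values are means of four determinations ± SD.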

HT-29 [16] = test: Cell cycle arrest in HT29 cells by accumulation at S phase at 70 uM after 3 hrs; type: functional, Homo sapiens
Summary of the method: (§4)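 Subconfluent, asynchronous HT-29 cells were treated 3, 6 or 12 h, then pulsed with 10 µM BrdU for 30 min at 37 °C. Cells were fixed in ice-cold 70% ethanol, DNA denatured in 2 M HCl and neutralised with borate. Staining used FITC anti-BrdU, then propidium iodide (0.1 mg/mL) with RNase A. Analysis by flow cytometry with 488 nm laser.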

HT-29 [17] = test: Inhibition of CEA mRNA synthesis in HT29 cells measured as number of copies per 10^6 cells by RT PCR at 70 uM after 3 hrs; type: functional, Homo sapiens
Summary of the method: (§5)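 HT-29 cells were treated 3, 6 or 12 h; total RNA extracted with TRI reagent. 3 µg RNA reverse-transcribed with random primers and M-MLV RT at 42 °C for 60 min. CEA transcripts quantified by TaqMan real-time PCR: 50 cycles of 95 °C 15 s and 65 °C 15 s. Absolute copies came from amplicon standards of 30 to 10^6 copies, expressed per 10^6 cells. Samples run in duplicate PCR; values average of four determinations ± SD.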

HT-29 [18] = test: Cell cycle arrest in HT29 cells by accumulation at G0/G1 phase at 70 uM after 3 hrs; type: functional, Homo sapiens; summary of the method: as §4
HT-29 [19] = test: Cell cycle arrest in HT29 cells by accumulation at S phase at 70 uM after 12 hrs; type: functional, Homo sapiens; summary of the method: as §4
HT-29 [20] = test: Inhibition of GAPDH mRNA synthesis in HT29 cells measured as number of copies per 10^6 cells by RT PCR at 70 uM after 6 hrs; type: functional, Homo sapiens; summary of the method: as §3
HT-29 [21] = test: Cell cycle arrest in HT29 cells by accumulation at G0/G1 phase at 70 uM after 6 hrs; type: functional, Homo sapiens; summary of the method: as §4
HT-29 [22] = test: Inhibition of EpCAM mRNA synthesis in HT29 cells measured as number of copies per 10^6 cells by RT PCR at 70 uM after 6 hrs; type: functional, Homo sapiens; summary of the method: as §3
HT-29 [23] = test: Cell cycle arrest in HT29 cells by accumulation at G2/M phase at 70 uM after 6 hrs; type: functional, Homo sapiens; summary of the method: as §4
HT-29 [24] = test: Inhibition of CEA mRNA synthesis in HT29 cells measured as number of copies per 10^6 cells by RT PCR at 70 uM after 12 hrs; type: functional, Homo sapiens; summary of the method: as §5
HT-29 [25] = test: Cell cycle arrest in HT29 cells by accumulation at G0/G1 phase at 70 uM after 12 hrs; type: functional, Homo sapiens; summary of the method: as §4
HT-29 [26] = test: Cell cycle arrest in HT29 cells by accumulation at S phase at 70 uM after 6 hrs; type: functional, Homo sapiens; summary of the method: as §4
HT-29 [27] = test: Inhibition of GAPDH mRNA synthesis in HT29 cells measured as number of copies per 10^6 cells by RT PCR at 70 uM after 12 hrs; type: functional, Homo sapiens; summary of the method: as §3
HT-29 [28] = test: Inhibition of EpCAM mRNA synthesis in HT29 cells measured as number of copies per 10^6 cells by RT PCR at 70 uM after 3 hrs; type: functional, Homo sapiens; summary of the method: as §3
HT-29 [29] = test: Inhibition of CEA mRNA synthesis in HT29 cells measured as number of copies per 10^6 cells by RT PCR at 70 uM after 6 hrs; type: functional, Homo sapiens; summary of the method: as §5
HT-29 [30] = test: Cell cycle arrest in HT29 cells by accumulation at G2/M phase at 70 uM after 12 hrs; type: functional, Homo sapiens; summary of the method: as §4
HT-29 [31] = test: Inhibition of EpCAM mRNA synthesis in HT29 cells measured as number of copies per 10^6 cells by RT PCR at 70 uM after 12 hrs; type: functional, Homo sapiens; summary of the method: as §3
HT-29 [32] = test: Cell cycle arrest in HT29 cells by accumulation at G2/M phase at 70 uM after 3 hrs; type: functional, Homo sapiens; summary of the method: as §4

Cyclin-dependent kinase 4/cyclin D1, sequence (P11802 whole entry): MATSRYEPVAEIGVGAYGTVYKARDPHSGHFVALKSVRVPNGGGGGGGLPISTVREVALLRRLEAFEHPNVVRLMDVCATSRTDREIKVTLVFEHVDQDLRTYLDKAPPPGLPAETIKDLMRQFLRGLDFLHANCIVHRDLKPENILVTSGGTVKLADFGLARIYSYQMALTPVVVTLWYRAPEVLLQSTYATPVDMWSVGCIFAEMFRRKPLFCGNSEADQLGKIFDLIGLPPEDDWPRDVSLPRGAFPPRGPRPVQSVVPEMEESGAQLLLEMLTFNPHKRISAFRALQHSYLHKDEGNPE
Cyclin-dependent kinase 4/cyclin D1, sequence (P24385 whole entry, further chain): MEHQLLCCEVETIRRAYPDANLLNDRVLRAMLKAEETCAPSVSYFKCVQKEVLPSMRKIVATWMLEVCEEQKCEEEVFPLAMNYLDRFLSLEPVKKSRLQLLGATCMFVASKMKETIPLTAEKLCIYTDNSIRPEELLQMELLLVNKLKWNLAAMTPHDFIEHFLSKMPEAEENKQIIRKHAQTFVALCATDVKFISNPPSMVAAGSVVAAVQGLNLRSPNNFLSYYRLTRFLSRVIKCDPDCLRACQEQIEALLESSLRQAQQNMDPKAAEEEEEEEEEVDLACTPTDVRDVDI
Cyclin-dependent kinase 7/ cyclin H, sequence (P51946 whole entry): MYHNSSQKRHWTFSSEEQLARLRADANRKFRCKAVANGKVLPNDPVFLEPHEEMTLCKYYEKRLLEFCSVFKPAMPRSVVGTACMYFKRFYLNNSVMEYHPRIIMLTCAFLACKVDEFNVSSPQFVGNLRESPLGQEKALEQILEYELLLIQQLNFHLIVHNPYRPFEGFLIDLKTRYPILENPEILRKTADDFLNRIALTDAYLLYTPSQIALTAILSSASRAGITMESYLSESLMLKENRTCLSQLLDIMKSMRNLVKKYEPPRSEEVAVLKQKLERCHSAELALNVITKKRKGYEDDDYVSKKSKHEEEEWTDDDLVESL
Cyclin-dependent kinase 7/ cyclin H, sequence (P50613 whole entry): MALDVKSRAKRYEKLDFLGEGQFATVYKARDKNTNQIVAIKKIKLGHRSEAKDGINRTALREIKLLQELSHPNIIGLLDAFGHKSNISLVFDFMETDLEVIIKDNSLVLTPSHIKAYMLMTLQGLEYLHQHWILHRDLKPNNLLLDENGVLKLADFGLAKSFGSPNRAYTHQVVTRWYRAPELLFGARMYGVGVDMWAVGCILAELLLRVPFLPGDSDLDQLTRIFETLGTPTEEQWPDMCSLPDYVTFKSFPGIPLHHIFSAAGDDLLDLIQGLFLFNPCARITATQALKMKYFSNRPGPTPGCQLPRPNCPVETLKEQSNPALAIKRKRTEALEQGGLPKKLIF
CDK9/cyclin T1, sequence (O60563 whole entry): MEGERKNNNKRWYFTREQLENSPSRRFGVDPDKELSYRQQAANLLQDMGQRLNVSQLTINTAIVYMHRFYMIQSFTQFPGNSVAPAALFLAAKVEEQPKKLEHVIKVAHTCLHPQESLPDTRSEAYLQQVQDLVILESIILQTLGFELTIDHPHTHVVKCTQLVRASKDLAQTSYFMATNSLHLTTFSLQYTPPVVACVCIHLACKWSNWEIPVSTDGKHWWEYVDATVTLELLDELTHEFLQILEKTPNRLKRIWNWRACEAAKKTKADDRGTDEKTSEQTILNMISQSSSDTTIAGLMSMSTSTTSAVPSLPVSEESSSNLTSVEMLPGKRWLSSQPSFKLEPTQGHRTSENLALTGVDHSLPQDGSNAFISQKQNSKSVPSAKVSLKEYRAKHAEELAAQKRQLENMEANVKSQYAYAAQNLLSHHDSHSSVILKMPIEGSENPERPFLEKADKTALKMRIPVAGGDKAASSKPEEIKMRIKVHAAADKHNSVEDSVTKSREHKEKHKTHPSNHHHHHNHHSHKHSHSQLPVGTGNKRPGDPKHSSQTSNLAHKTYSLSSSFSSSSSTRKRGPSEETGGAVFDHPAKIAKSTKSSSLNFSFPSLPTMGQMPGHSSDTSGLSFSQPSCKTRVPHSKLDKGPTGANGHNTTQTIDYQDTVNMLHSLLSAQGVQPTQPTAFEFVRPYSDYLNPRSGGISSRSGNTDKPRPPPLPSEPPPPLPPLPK
CDK9/cyclin T1, sequence (P50750 whole entry): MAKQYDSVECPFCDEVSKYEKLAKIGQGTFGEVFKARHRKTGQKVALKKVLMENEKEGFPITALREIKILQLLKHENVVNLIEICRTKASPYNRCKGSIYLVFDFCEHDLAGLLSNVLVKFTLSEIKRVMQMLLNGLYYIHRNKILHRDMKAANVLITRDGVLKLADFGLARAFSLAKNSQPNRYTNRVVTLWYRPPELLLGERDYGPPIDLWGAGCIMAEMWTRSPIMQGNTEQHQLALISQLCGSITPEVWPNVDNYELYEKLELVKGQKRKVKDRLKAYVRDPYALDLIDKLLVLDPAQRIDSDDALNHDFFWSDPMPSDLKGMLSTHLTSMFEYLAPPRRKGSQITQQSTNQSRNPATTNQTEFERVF

Structure (SMILES)	IC50 (K562 [4]) [µM]	IC50 [6] [µM]	IC50 (MCF7 [7]) [µM]	IC50 [10] [µM]	IC50 [11] [µM]	IC50 [12] [µM]	IC50 (CDK9/cyclin T1) [µM]	IC50 [13] [µM]	IC50 [14] [µM]	Activity (MCF7 [1]) [%]	IC50 (G-361 [2]) [µM]	IC50 (HOS [3]) [µM]	Activity (K562 [5]) [%]	Activity (G-361 [8]) [%]	Activity (HOS [9]) [%]	also measured
Nc1n[nH]c(N)c1/N=N/c1ccccc1C(=O)O	> 100	92	> 100							97	> 100	> 100	89	96	91	
Nc1n[nH]c(N)c1/N=N/c1cccc(O)c1	> 100	6	> 100	> 100	51	82	1.5	> 100	56	71	> 100	> 100	53	70	83	
Nc1n[nH]c(N)c1/N=N/c1ccc(C(=O)O)cc1	> 100	> 100	> 100							97	> 100	> 100	96	86	92	
CC[C@H](CO)Nc1nc(NCc2ccccc2)c2ncn(C(C)C)c2n1 [SELICICLIB]																Activity (HT-29 [15]): 3945095; Activity (HT-29 [16]): 1.1%; Activity (HT-29 [17]): 30568; Activity (HT-29 [18]): 48%; Activity (HT-29 [19]): 1.1%; Activity (HT-29 [20]): 3146605; Activity (HT-29 [21]): 44%; Activity (HT-29 [22]): 6151085; Activity (HT-29 [23]): 55.9%; Activity (HT-29 [24]): 24350; Activity (HT-29 [25]): 64.5%; Activity (HT-29 [26]): 0.1%; Activity (HT-29 [27]): 3926015; Activity (HT-29 [28]): 8258813; Activity (HT-29 [29]): 19150; Activity (HT-29 [30]): 34.5%; Activity (HT-29 [31]): 6863365; Activity (HT-29 [32]): 50.9%
Nc1n[nH]c(N)c1/N=N/c1cccc(C(=O)O)c1	> 100	28	> 100							102	> 100	> 100	84	93	94	
Nc1n[nH]c(N)c1/N=N/c1ccccc1O	> 100	2.5	> 100							72	> 100	> 100	72	74	84	
Nc1n[nH]c(N)c1/N=N/c1ccccc1CO	> 100	17	> 100	> 100	77	> 100	26	> 100	> 100	51	> 100	> 100	86	84	87	
Nc1n[nH]c(N)c1/N=N/c1ccccc1	> 100	22	> 100	> 100	100	> 100	15	> 100	> 100	74	> 100	> 100	90	75	83	

The remaining molecules from weak to strong by IC50 (K562 [4]), led by results:

IC50 (K562 [4]) [µM]	IC50 [6] [µM]	IC50 (MCF7 [7]) [µM]	IC50 [10] [µM]	IC50 [11] [µM]	IC50 [12] [µM]	IC50 (CDK9/cyclin T1) [µM]	IC50 [13] [µM]	IC50 [14] [µM]	Structure (SMILES)	Activity (MCF7 [1]) [%]	IC50 (G-361 [2]) [µM]	IC50 (HOS [3]) [µM]	Activity (K562 [5]) [%]	Activity (G-361 [8]) [%]	Activity (HOS [9]) [%]	also measured
100	6.1	> 100	42	22	77	5.6	88	16	Nc1n[nH]c(N)c1/N=N/c1ccccc1[N+](=O)[O-]	62	> 100	> 100	48	58	57	
79	23	65	> 100	68	> 100	12.4	> 100	70	Nc1n[nH]c(N)c1/N=N/c1cccc([N+](=O)[O-])c1	44	> 100	> 100	28	69	95	
71	40	> 100							Nc1n[nH]c(N)c1/N=N/c1ccc([N+](=O)[O-])cc1	60	> 100	> 100	25	61	80	
55	15	81							Nc1n[nH]c(N)c1/N=N/c1cccc2c1CCCC2	39	77	92	26	27	32	
50	10	> 100							Nc1n[nH]c(N)c1/N=N/c1cccc2ccccc12	56	> 100	> 100	7.7	55	79	
